Laboratory results as given in ChEMBL document CHEMBL1145606, “Discovery of amino-acetonitrile derivatives, a new class of synthetic anthelmintic compounds” (2008).

Key:
Format in all cases: functional
[1] = tested on: Haemonchus contortus; assay: Anthelmintic activity against benzimidazole-resistant Haemonchus contortus isolate by larva development assay
Summary of the method: (§1)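 Larval development assay: test compounds were embedded in an agar-based nutritive medium that supports development from eggs to third-stage larvae (L3). Plates were incubated for 6 days at 28 °C and 80% relative humidity, and egg hatching and larval development were recorded. Values are means of three experiments.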

[2] = tested on: Trichostrongylus colubriformis; assay: Anthelmintic activity against levamisole-resistant Trichostrongylus colubriformis isolate by larva development assay; summary of the method: as §1
[3] = tested on: Haemonchus contortus; assay: Anthelmintic activity against Haemonchus contortus infected in gerbils assessed as reduction in worm count at 1 mg/kg, po; design: scale not given: the % may be the effect or the level left
Summary of the method: (§2)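 Gerbils (Meriones unguiculatus) were artificially infected with H. contortus larvae 6 days, or T. colubriformis larvae 5 days, before treatment. They were then dosed orally or subcutaneously, and controls received a placebo formulation. Three days post-treatment the animals were sacrificed and dissected for worm recovery.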

[4] = tested on: Trichostrongylus colubriformis; assay: Anthelmintic activity against Trichostrongylus colubriformis infected in gerbils assessed as reduction in worm count at 1 mg/kg, po; design: scale not given: the % may be the effect or the level left; summary of the method: as §2
[5] = tested on: Haemonchus contortus; assay: Anthelmintic activity against Haemonchus contortus infected in gerbils assessed as reduction in worm count at 1 mg/kg, sc; design: scale not given: the % may be the effect or the level left; conditions: route subcutaneous; summary of the method: as §2
[6] = tested on: Trichostrongylus colubriformis; assay: Anthelmintic activity against Trichostrongylus colubriformis infected in gerbils assessed as reduction in worm count at 1 mg/kg, sc; design: scale not given: the % may be the effect or the level left; conditions: route subcutaneous; summary of the method: as §2
[7] = tested on: Haemonchus contortus; assay: Anthelmintic activity against Haemonchus contortus infected in gerbils assessed as reduction in worm count at 3.2 mg/kg, po; design: scale not given: the % may be the effect or the level left; summary of the method: as §2
[8] = tested on: Trichostrongylus colubriformis; assay: Anthelmintic activity against Trichostrongylus colubriformis infected in gerbils assessed as reduction in worm count at 3.2 mg/kg, po; design: scale not given: the % may be the effect or the level left; summary of the method: as §2
[9] = tested on: Haemonchus contortus; assay: Anthelmintic activity against Haemonchus contortus infected in gerbils assessed as reduction in worm count at 10 mg/kg, po; design: scale not given: the % may be the effect or the level left; summary of the method: as §2
[10] = tested on: Trichostrongylus colubriformis; assay: Anthelmintic activity against Trichostrongylus colubriformis infected in gerbils assessed as reduction in worm count at 10 mg/kg, po; design: scale not given: the % may be the effect or the level left; summary of the method: as §2

Molecule `CC(C#N)(COc1ccc(C#N)cc1C(F)(F)F)NC(=O)c1ccc(OC(F)(F)F)cc1` (stereo not given) has an EC100 [1] of 0.032 ppm, an EC100 [2] of 0.1 ppm and an Activity [3] of 95%. For the same molecule, the Activity [4] was 98%, the Activity [5] was 91% and the Activity [6] was 97%.

`CC(C#N)(COc1ccc(C#N)cc1C(F)(F)F)NC(=O)c1ccc(C(F)(F)F)cc1` (stereo not given) showed an EC100 [1] of 0.1 ppm, an EC100 [2] of 0.1 ppm and an Activity [3] of 97%. For the same molecule, the Activity [4] was 91%.

`CC(C#N)(COc1cc(F)c(F)cc1Br)NC(=O)c1ccc(OC(F)(F)F)cc1` (stereo not given) gave an EC100 [1] of 0.01 ppm, an EC100 [2] of 0.032 ppm and an Activity [7] of 100%. For the same molecule, the Activity [8] was 97%.

For `CC(C#N)(COc1ccccc1Cl)NC(=O)c1ccc(OC(F)(F)F)cc1` (stereo not given), the EC100 [1] was 0.032 ppm and the EC100 [2] was 0.032 ppm.

`CC(C#N)(COc1ccc(F)cc1Cl)NC(=O)c1ccc(OC(F)(F)F)cc1` (stereo not given) was tested, and the EC100 [1] was 0.032 ppm, the EC100 [2] was 0.032 ppm and the Activity [7] was 98%. The Activity [8] was 77%.

With `CC(C#N)(COc1ccccc1Cl)NC(=O)c1ccccc1C(F)(F)F` (stereo not given) the EC100 [1] was greater than 10 ppm and the EC100 [2] was greater than 10 ppm.

Molecule `CC(C#N)(COc1cc(Cl)ccc1Cl)NC(=O)c1ccc(OC(F)(F)F)cc1` (stereo not given) has an EC100 [1] of 0.01 ppm, an EC100 [2] of 0.032 ppm and an Activity [7] of 68%. The Activity [8] was 89%.

Molecule `CC(C#N)(COc1ccc(Cl)cc1Cl)NC(=O)c1ccc(OC(F)(F)F)cc1` (stereo not given) has an EC100 [1] of 0.1 ppm, an EC100 [2] of 0.1 ppm and an Activity [9] of 94%. For the same molecule, the Activity [10] was 100%.

With `CC(C#N)(COc1ccccc1Br)NC(=O)c1ccc(OC(F)(F)F)cc1` (stereo not given) the EC100 [1] was 0.032 ppm, the EC100 [2] was 0.032 ppm and the Activity [9] was 97%. The Activity [10] was 99%.

For `CC(C#N)(COc1ccccc1F)NC(=O)c1ccc(C(F)(F)F)cc1` (stereo not given), the EC100 [1] was 1 ppm and the EC100 [2] was 1 ppm.

For `CC(C#N)(COc1ccccc1C(F)(F)F)NC(=O)c1ccc(OC(F)(F)F)cc1` (stereo not given), the EC100 [1] was 0.01 ppm, the EC100 [2] was 0.01 ppm and the Activity [9] was 98%. The Activity [10] was 97%.

Molecule `CC(C#N)(COc1ccccc1Cl)NC(=O)c1ccc(Cl)cc1` (stereo not given) has an EC100 [1] of 0.32 ppm and an EC100 [2] of 0.32 ppm.

`Cc1ccc(C(=O)NC(C)(C#N)COc2ccccc2Cl)cc1` (stereo not given) gave an EC100 [1] greater than 10 ppm and an EC100 [2] greater than 10 ppm.

`CC(C#N)(COc1ccc(C(F)(F)F)cc1)NC(=O)c1ccc(C(F)(F)F)cc1` (stereo not given) was tested, and the EC100 [1] was greater than 10 ppm and the EC100 [2] was greater than 10 ppm.

`CC(C#N)(COc1cccc(Cl)c1Cl)NC(=O)c1ccc(C(F)(F)F)cc1` (stereo not given) gave an EC100 [1] of 0.1 ppm, an EC100 [2] of 0.1 ppm and an Activity [9] of 84%. For the same molecule, the Activity [10] was 67%.

With `CCc1ccccc1OCC(C)(C#N)NC(=O)c1ccc(OC(F)(F)F)cc1` (stereo not given) the EC100 [1] was 0.32 ppm and the EC100 [2] was 0.32 ppm.

Work on `CC(C#N)(COc1cc(F)ccc1Br)NC(=O)c1ccc(OC(F)(F)F)cc1` (stereo not given) yielded an EC100 [1] of 0.01 ppm, an EC100 [2] of 0.1 ppm and an Activity [7] of 90%. The Activity [8] was 99%.

`CC(C#N)(COc1ccc(C#N)cc1C(F)(F)F)NC(=O)c1ccc(SC(F)(F)F)cc1` (stereo not given) showed an EC100 [1] of 0.032 ppm, an EC100 [2] of 0.032 ppm and an Activity [3] of 90%. It also gave an Activity [4] of 98%, an Activity [5] of 92% and an Activity [6] of 86%.

Molecule `CC(C#N)(COc1ccccc1Cl)NC(=O)c1ccc(C(F)(F)F)cc1F` (stereo not given) has an EC100 [1] of 0.32 ppm and an EC100 [2] of 0.32 ppm.

With `CC(C#N)(COc1cc(F)ccc1Cl)NC(=O)c1ccc(OC(F)(F)F)cc1` (stereo not given) the EC100 [1] was 0.01 ppm, the EC100 [2] was 0.032 ppm and the Activity [7] was 92%. For the same molecule, the Activity [8] was 79%.

`CC(C#N)(COc1cc(C#N)ccc1C(F)(F)F)NC(=O)c1ccc(C(F)(F)F)cc1` (stereo not given) was tested, and the EC100 [1] was 0.032 ppm, the EC100 [2] was 0.1 ppm and the Activity [3] was 97%. The Activity [4] was 87%, the Activity [5] was 90% and the Activity [6] was 72%.

Molecule `C[C@@](C#N)(COc1cc(C#N)ccc1C(F)(F)F)NC(=O)c1ccc(SC(F)(F)F)cc1` has an EC100 [1] of 10 ppm and an EC100 [2] greater than 10 ppm.

`CC(C#N)(COc1ccccc1Cl)NC(=O)c1ccc(F)cc1` (stereo not given) was tested, and the EC100 [1] was 3.2 ppm and the EC100 [2] was 1 ppm.

`CC(C#N)(COc1c(F)cc(F)cc1F)NC(=O)c1ccc(OC(F)(F)F)cc1` (stereo not given) showed an EC100 [1] greater than 10 ppm and an EC100 [2] greater than 10 ppm.

For `CC(C#N)(COc1cc(C#N)ccc1C(F)(F)F)NC(=O)c1ccc(OC(F)(F)F)cc1` (stereo not given), the EC100 [1] was 0.01 ppm, the EC100 [2] was 0.032 ppm and the Activity [3] was 95%. For the same molecule, the Activity [4] was 85%, the Activity [5] was 97% and the Activity [6] was 75%.

Work on `CC(C#N)(COc1ccccc1)NC(=O)c1ccc(C(F)(F)F)cc1` (stereo not given) yielded an EC100 [1] greater than 10 ppm and an EC100 [2] greater than 10 ppm.

`CC(C#N)(COc1ccccc1Cl)NC(=O)c1cccc(OC(F)(F)F)c1` (stereo not given) was tested, and the EC100 [1] was greater than 10 ppm and the EC100 [2] was 10 ppm.

`CC(C#N)(COc1ccccc1C(F)(F)F)NC(=O)c1ccc(-c2ccccc2)cc1` (stereo not given) showed an EC100 [1] greater than 10 ppm and an EC100 [2] greater than 10 ppm.

Molecule `CC(C#N)(COc1c(Cl)cccc1Cl)NC(=O)c1ccc(C(F)(F)F)cc1` (stereo not given) has an EC100 [1] greater than 10 ppm and an EC100 [2] greater than 10 ppm.

For `CC(C#N)(COc1ccccc1Cl)NC(=O)c1ccc(C(F)(F)F)cc1` (stereo not given), the EC100 [1] was 0.032 ppm, the EC100 [2] was 0.032 ppm and the Activity [9] was 88%. The Activity [10] was 19%.

With `CC(C#N)(COc1cc(F)c(F)cc1C(F)(F)F)NC(=O)c1ccc(SC(F)(F)F)cc1` (stereo not given) the EC100 [1] was 0.032 ppm, the EC100 [2] was 0.032 ppm and the Activity [3] was 84%. It also gave an Activity [4] of 98%, an Activity [5] of 73% and an Activity [6] of 90%.

With `CC(C#N)(COc1cccc(F)c1)NC(=O)c1ccc(OC(F)(F)F)cc1` (stereo not given) the EC100 [1] was 0.32 ppm and the EC100 [2] was 1 ppm.

Work on `CC(C#N)(COc1cc(F)c(F)cc1C(F)(F)F)NC(=O)c1ccc(C(F)(F)F)cc1` (stereo not given) yielded an EC100 [1] of 0.032 ppm, an EC100 [2] of 0.032 ppm and an Activity [3] of 89%. For the same molecule, the Activity [4] was 91%, the Activity [5] was 94% and the Activity [6] was 90%.

`CC(C#N)(COc1cc(C#N)ccc1C(F)(F)F)NC(=O)c1ccc(SC(F)(F)F)cc1` (stereo not given) showed an EC100 [1] of 0.01 ppm, an EC100 [2] of 0.032 ppm and an Activity [3] of 100%. For the same molecule, the Activity [4] was 100%, the Activity [5] was 99% and the Activity [6] was 84%.

Work on `CC(C#N)(COc1ccccc1C(F)(F)F)NC(=O)c1ccccc1` (stereo not given) yielded an EC100 [1] of 10 ppm and an EC100 [2] greater than 10 ppm.

For `CC(C#N)(COc1ccccc1C(F)(F)F)NC(=O)c1ccc(SC(F)(F)F)cc1` (stereo not given), the EC100 [1] was 0.032 ppm, the EC100 [2] was 0.032 ppm and the Activity [9] was 77%. For the same molecule, the Activity [10] was 99%.

For `CC(C#N)(COc1cc(F)c(F)cc1C(F)(F)F)NC(=O)c1ccc(OC(F)(F)F)cc1` (single isomer, unassigned; (+)), the EC100 [1] was 1 ppm and the EC100 [2] was 3.2 ppm.

`CC(C#N)(COc1cc(F)c(F)cc1C(F)(F)F)NC(=O)c1ccc(OC(F)(F)F)cc1` (single isomer, unassigned; (-)) was tested, and the EC100 [1] was 0.0032 ppm and the EC100 [2] was 0.01 ppm.

Molecule `CC(C#N)(COc1cc(F)c(F)cc1C(F)(F)F)NC(=O)c1ccc(OC(F)(F)F)cc1` (stereo in doubt; 19) has an EC100 [1] of 0.01 ppm, an EC100 [2] of 0.032 ppm and an Activity [3] of 99%. The Activity [4] was 73%, the Activity [5] was 99% and the Activity [6] was 75%.

`c1ccc([C@H]2CN3CCSC3=N2)cc1` [LEVAMISOLE] was tested, and the EC100 [1] was 0.32 ppm and the EC100 [2] was 10 ppm.

For `C[C@](C#N)(COc1cc(C#N)ccc1C(F)(F)F)NC(=O)c1ccc(SC(F)(F)F)cc1` [MONEPANTEL], the EC100 [1] was 0.0032 ppm and the EC100 [2] was 0.01 ppm.

Molecule `c1ccc2[nH]c(-c3cscn3)nc2c1` [THIABENDAZOLE] has an EC100 [1] of 10 ppm and an EC100 [2] of 1 ppm.
